The campaign covered roughly 330,000 compounds. About 780 (0.24%) were called active.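 The calls were made as follows: active = activation factor of at least 2 at 20 µM; inactive = the rest.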 Only a selection was taken, and actives are over-represented in it overall.

Experimental findings from PubChem BioAssay AID2805 (Sanford-Burnham Center for Chemical Genomics, 2010) are described below.

The test system of this test is intestinal alkaline phosphatase [Mus musculus]. The test is described as follows: mouse intestinal phosphatase enzyme activation – biochemical, luminescence, uHTS, primary screen (AID 2805). The settings on record: muIAP, CDP-Star luminescence, 30 min, at 10 µM, stronger effect = higher value. The essentials: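 also added = chemiluminescent substrate CDP-Star | test system = mouse IAP enzyme | signal = chemiluminescence readout | compound = DMSO-dissolved test compounds | incubation = 30 min at room temperature | benchmarks = DMSO wells, no-enzyme wells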
For `Cc1cc(C)cc(NC(=S)NC2CC3CCCC(C2)N3Cc2cccs2)c1` (stereo not given), the activation factor is 5.54 (active).
As for `N#CC1=C(N)Oc2c(c(=O)oc3ccccc23)C1c1ccccc1OC(=O)c1cccs1` (stereo not given), the activation factor was 0.989 (inactive).
On to `O=C1NC(=O)C(C/C=C/c2ccccc2)C(=O)N1`, for which the activation factor is 0.991 (inactive).
In the case of `C=CCn1c(O)c(/C=N/N2CCOCC2)c(=O)[nH]c1=S`, the activation factor was 1.03 (inactive).
As for `O=C1C2(Cl)C3(Cl)C4(Cl)C(Cl)(Cl)C5(Cl)C3(Cl)C1(Cl)C5(Cl)C24Cl` (stereo not given), the figure is 0.917 [1 = vehicle-only enzyme signal, 0 = enzyme-free wells] (inactive).
